Measured values reported in ChEMBL document CHEMBL3044563, “Alternethanoxins A and B, polycyclic ethanones produced by Alternaria sonchi , potential mycoherbicides for Sonchus arvensis biocontrol” (2009).
The source made the active and inactive calls. No cut-off for these calls is given here.

How the values were obtained:
Convolvulus arvensis = assay: Phytotoxicity against Convolvulus arvensis assessed as necrotic lesion diameter at 2 mg/mL at 24 degC measured after 2 days by leaf disk-puncture assay; format: functional
Summary of the method: (§1)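 Plants were raised in a greenhouse from underground shoot pieces or seeds. 10 mm disks were cut with a cork borer from well-expanded leaves, laid on moist filter paper and punctured centrally with a needle. Compound was predissolved in EtOH and diluted with water (final 5% v/v EtOH), and a 10 μL droplet was applied. Disks were incubated at 24 °C under a 12 h photoperiod, and necrotic lesion diameter (mm) was measured after 2 days.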

Phleum pratense = assay: Phytotoxicity against Phleum pratense (timothy grass) assessed as necrotic lesion diameter at 2 mg/mL at 24 degC measured after 2 days by leaf disk-puncture assay; format: functional; summary of the method: as §1
Aegopodium podagraria = assay: Phytotoxicity against Aegopodium podagraria (bishop's weed) assessed as necrotic lesion diameter at 2 mg/mL at 24 degC measured after 2 days by leaf disk-puncture assay; format: functional; summary of the method: as §1
Saccharomyces cerevisiae = assay: Antifungal activity against Saccharomyces cerevisiae at 100 ug/disk; format: functional, organism-based
Summary of the method: (§2)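 Test organisms were S. cerevisiae (antifungal) and X. campestris, E. coli and B. subtilis (antibacterial). Compound applied to a disk at 100 μg per disk, following a previously described disk method.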

Taraxacum officinale = assay: Phytotoxicity against Taraxacum officinale (dandelion) assessed as necrotic lesion diameter at 2 mg/mL at 24 degC measured after 2 days by leaf disk-puncture assay; format: functional; summary of the method: as §1
Cirsium arvense = assay: Phytotoxicity against Cirsium arvense (Canada thistle) assessed as necrotic lesion diameter at 2 mg/mL at 24 degC measured after 2 days by leaf disk-puncture assay; format: functional; summary of the method: as §1
Amaranthus retroflexus = assay: Phytotoxicity against Amaranthus rethroflexus assessed as necrotic lesion diameter at 2 mg/mL at 24 degC measured after 2 days by leaf disk-puncture assay; format: functional; summary of the method: as §1
Calendula officinalis = assay: Phytotoxicity against Calendula officinalis assessed as necrotic lesion diameter at 2 mg/mL at 24 degC measured after 2 days by leaf disk-puncture assay; format: functional; summary of the method: as §1
Sonchus arvensis [1] = assay: Phytotoxicity against Sonchus arvensis (field sow-thistle) assessed as necrotic lesions at 1 mg/mL at 24 degC measured after 2 days by leaf disk-puncture assay; format: functional; summary of the method: as §1
Elymus repens = assay: Phytotoxicity against Elymus repens (couch grass) assessed as necrotic lesion diameter at 2 mg/mL at 24 degC measured after 2 days by leaf disk-puncture assay; format: functional; summary of the method: as §1
Sonchus arvensis [2] = assay: Phytotoxicity against Sonchus arvensis (field sow-thistle) assessed as necrotic lesion diameter at 4 mg/mL at 24 degC measured after 2 days by leaf disk-puncture assay; format: functional; summary of the method: as §1
Bacillus subtilis = assay: Antibacterial activity against Bacillus subtilis at 100 ug/disk; format: functional, organism-based; summary of the method: as §2
Escherichia coli = assay: Antibacterial activity against Escherichia coli at 100 ug/disk; format: functional, organism-based; summary of the method: as §2
Xanthomonas campestris = assay: Antibacterial activity against Xanthomonas campestris at 100 ug/disk; format: functional, organism-based; summary of the method: as §2
Sonchus arvensis [3] = assay: Phytotoxicity against Sonchus arvensis (field sow-thistle) assessed as necrotic lesions at 2 mg/mL at 24 degC measured after 2 days by leaf disk-puncture assay; format: functional; summary of the method: as §1

Structure (SMILES) | Activity (Convolvulus arvensis) | Activity (Phleum pratense) | Activity (Aegopodium podagraria) | Activity (Saccharomyces cerevisiae) | Activity (Taraxacum officinale) | Activity (Cirsium arvense) | Activity (Amaranthus retroflexus) | Activity (Calendula officinalis) | Activity (Sonchus arvensis [1]) | Activity (Elymus repens) | Activity (Sonchus arvensis [2]) | Activity (Bacillus subtilis) | Activity (Escherichia coli) | Activity (Xanthomonas campestris) | Activity (Sonchus arvensis [3])
COc1cccc2c1[C@H](O)Oc1c(O)cc(C(C)=O)c(O)c1-2 [ALTERNETHANOXIN A] | 1 mm | 1 mm | 1 mm | inactive | 1 mm | 1 mm | 1 mm | 1 mm | Active | 1 mm | 4 mm | inactive | inactive | inactive | 
COc1ccc2oc3c(C(C)=O)cc(O)c4c3c2c1[C@@H](O)O4 [ALTERNETHANOXIN B] | 1 mm | 1 mm | 1 mm | inactive | 1 mm | 1 mm | 1 mm | 1 mm |  | 1 mm | 2 mm | inactive | inactive | inactive | Active
